According to ChEMBL document CHEMBL1140861, “Short antisense oligonucleotides with novel 2'-4' conformationaly restricted nucleoside analogues show improved potency without increased toxicity in animals” (J Med Chem, 2009):
Activity calls are given as the source filed them. The calls are words filed in the database; no cut-off is given here.

Tests used:
Mus musculus [1] = assay: Reduction of PTEN mRNA level in ip dosed BALB/c mouse liver administered twice a week for 3 weeks measured after 72 hrs of last dose; assay type: functional
In short: (§1)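 Male Balb/c mice, 6 weeks old, dosed ip twice weekly for 3 weeks at 0.5, 1.5, 4.7 and 15 mg/kg (two ASOs) or 0.7, 2.3, 7.2 and 23 mg/kg (MOE control); sacrificed 72 h after last dose; ALT, liver PTEN mRNA, liver and spleen weights and body weight gain assessed; ED50 derived; errors as sd.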

Mus musculus [2] = assay: Hepatotoxicity in BALB/c mouse assessed as increase in liver ALT level at 100 mg/kg, ip after 72 hrs; assay type: toxicity, organism-based; set-up: dose 100 mg/kg, route intraperitoneal; conditions: in vivo
In short: (§2)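 Balb/c mice, 6 weeks old, n = 4 per dose group, single ip doses of 32, 66 or 100 mg/kg; killed 72 h after administration; serum ALT and liver PTEN mRNA quantified after sacrifice; errors as sd.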

Mus musculus [3] = assay: Toxicity in BALB/c mouse assessed as reduction in body weight at 0.5 mg/kg, ip administered twice a week for 3 weeks measured after 72 hrs of last dose; assay type: organism-based; set-up: dose 0.5 mg/kg, route intraperitoneal; conditions: in vivo; in short: as §1
Mus musculus [4] = assay: Reduction of PTEN mRNA level in BALB/c mouse liver at 32 mg/kg, ip after 72 hrs; assay type: functional, organism-based; set-up: dose 32 mg/kg; in short: as §2
Mus musculus [5] = assay: Hepatotoxicity in BALB/c mouse assessed as increase in liver ALT level at 0.5 mg/kg, ip administered twice a week for 3 weeks measured after 72 hrs of last dose; assay type: toxicity, organism-based; set-up: dose 0.5 mg/kg, route intraperitoneal; conditions: in vivo; in short: as §1
Mus musculus [6] = assay: Toxicity in BALB/c mouse assessed as reduction in body weight at 1.5 mg/kg, ip administered twice a week for 3 weeks measured after 72 hrs of last dose; assay type: organism-based; set-up: dose 1.5 mg/kg, route intraperitoneal; conditions: in vivo; in short: as §1
Mus musculus [7] = assay: Reduction of PTEN mRNA expression in ip dosed BALB/c mouse administered twice a week for 3 weeks assessed as antisense oligonucleotide level in liver measured after 72 hrs of last dose; assay type: functional, organism-based
Mus musculus [8] = assay: Toxicity in BALB/c mouse assessed as reduction in body weight at 4.7 mg/kg, ip administered twice a week for 3 weeks measured after 72 hrs of last dose; assay type: organism-based; set-up: dose 4.7 mg/kg, route intraperitoneal; conditions: in vivo; in short: as §1
Mus musculus [9] = assay: Hepatotoxicity in BALB/c mouse assessed as increase in liver ALT level at 1.5 mg/kg, ip administered twice a week for 3 weeks measured after 72 hrs of last dose; assay type: toxicity, organism-based; set-up: dose 1.5 mg/kg, route intraperitoneal; conditions: in vivo; in short: as §1
Mus musculus [10] = assay: Toxicity in BALB/c mouse assessed as reduction in body weight at 15 mg/kg, ip administered twice a week for 3 weeks measured after 72 hrs of last dose; assay type: organism-based; set-up: dose 15 mg/kg, route intraperitoneal; conditions: in vivo; in short: as §1
Mus musculus [11] = assay: Toxicity in BALB/c mouse assessed as increase in spleen weight at 0.5 mg/kg, ip administered twice a week for 3 weeks measured after 72 hrs of last dose; assay type: organism-based; set-up: dose 0.5 mg/kg, route intraperitoneal; conditions: in vivo; in short: as §1
Mus musculus [12] = assay: Reduction of PTEN mRNA level in BALB/c mouse liver at 100 mg/kg, ip after 72 hrs; assay type: functional; in short: as §2
Mus musculus [13] = assay: Toxicity in BALB/c mouse assessed as increase in spleen weight at 1.5 mg/kg, ip administered twice a week for 3 weeks measured after 72 hrs of last dose; assay type: organism-based; set-up: dose 1.5 mg/kg, route intraperitoneal; conditions: in vivo; in short: as §1
bEND = assay: Reduction in mouse PTEN mRNA level expressed in mouse bEND cells; assay type: functional, cell-based
In short: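 bEND mouse brain endothelial cells transfected with ASO using lipofectin; PTEN mRNA reduction measured over a dose range; IC50 taken from dose-response curves.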

Mus musculus [14] = assay: Hepatotoxicity in BALB/c mouse assessed as increase in liver ALT level at 4.7 mg/kg, ip administered twice a week for 3 weeks measured after 72 hrs of last dose; assay type: toxicity, organism-based; set-up: dose 4.7 mg/kg, route intraperitoneal; conditions: in vivo; in short: as §1
Mus musculus [15] = assay: Metabolic stability in BALB/c mouse liver assessed as antisense oligonucleotide level at 18 mg/kg; assay type: ADME, organism-based; set-up: dose 18 mg/kg; conditions: in vivo
Mus musculus [16] = assay: Toxicity in BALB/c mouse assessed as increase in spleen weight at 15 mg/kg, ip administered twice a week for 3 weeks measured after 72 hrs of last dose; assay type: organism-based; set-up: dose 15 mg/kg, route intraperitoneal; conditions: in vivo; in short: as §1
Mus musculus [17] = assay: Toxicity in BALB/c mouse assessed as increase in liver weight at 4.7 mg/kg, ip administered twice a week for 3 weeks measured after 72 hrs of last dose; assay type: organism-based; set-up: dose 4.7 mg/kg, route intraperitoneal; conditions: in vivo; in short: as §1
Mus musculus [18] = assay: Toxicity in BALB/c mouse assessed as increase in liver weight at 0.5 mg/kg, ip administered twice a week for 3 weeks measured after 72 hrs of last dose; assay type: organism-based; set-up: dose 0.5 mg/kg, route intraperitoneal; conditions: in vivo; in short: as §1
Mus musculus [19] = assay: Reduction of PTEN mRNA level in ip dosed BALB/c mouse liver after 72 hrs; assay type: functional
Mus musculus [20] = assay: Hepatotoxicity in BALB/c mouse assessed as increase in liver ALT level at 15 mg/kg, ip administered twice a week for 3 weeks measured after 72 hrs of last dose; assay type: toxicity, organism-based; set-up: dose 15 mg/kg, route intraperitoneal; conditions: in vivo; in short: as §1
Mus musculus [21] = assay: Toxicity in BALB/c mouse assessed as increase in liver weight at 15 mg/kg, ip administered twice a week for 3 weeks measured after 72 hrs of last dose; assay type: organism-based; set-up: dose 15 mg/kg, route intraperitoneal; conditions: in vivo; in short: as §1
Mus musculus [22] = assay: Reduction of PTEN level in ip dosed BALB/c mouse liver at 37 mg/kg by Western blot analysis; assay type: functional, organism-based; set-up: dose 37 mg/kg
Mus musculus [23] = assay: Toxicity in BALB/c mouse assessed as increase in liver weight at 1.5 mg/kg, ip administered twice a week for 3 weeks measured after 72 hrs of last dose; assay type: organism-based; set-up: dose 1.5 mg/kg, route intraperitoneal; conditions: in vivo; in short: as §1
Mus musculus [24] = species: Mus musculus; assay: Binding affinity to mouse PTEN mRNA assessed as melting temperature
In short: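 Tm of ASO–RNA duplex, i.e. melting temperature of the ASO hybridised to its complementary RNA.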

Mus musculus [25] = assay: Reduction of PTEN mRNA level in BALB/c mouse liver at 66 mg/kg, ip after 72 hrs; assay type: functional, organism-based; set-up: dose 66 mg/kg; in short: as §2
Mus musculus [26] = assay: Toxicity in BALB/c mouse assessed as increase in spleen weight at 4.7 mg/kg, ip administered twice a week for 3 weeks measured after 72 hrs of last dose; assay type: organism-based; set-up: dose 4.7 mg/kg, route intraperitoneal; conditions: in vivo; in short: as §1

EC50 (Mus musculus [7]): 6.3 µg/g | IC50 (bEND): 5.8 nM | Stability (Mus musculus [15]): 25 µg/g | Tm (Mus musculus [24]): 59.1 °C
SMILES: Cc1cn([C@@H]2O[C@@]3(COP(O)(=S)O[C@H]4[C@H]5O[C@@H](C)[C@]4(COP(O)(=S)O[C@H]4C[C@H](n6cc(C)c(=O)[nH]c6=O)O[C@@H]4COP(O)(=S)O[C@H]4[C@@H](O)[C@H](n6cnc7c6N=CNC7N)O[C@@H]4COP(O)(=S)O[C@H]4[C@@H](O)[C@H](n6cnc7c(=O)[nH]c(N)nc76)O[C@@H]4COP(O)(=S)O[C@H]4[C@@H](O)[C@H](n6ccc(N)nc6=O)O[C@@H]4COP(O)(=S)O[C@H]4[C@@H](O)[C@H](n6cnc7c(N)ncnc76)O[C@@H]4COP(O)(=S)O[C@H]4[C@@H](O)[C@H](n6ccc(N)nc6=O)O[C@@H]4COP(O)(=S)O[C@H]4[C@@H](O)[C@H](n6cc(C)c(=O)[nH]c6=O)O[C@@H]4COP(O)(=S)O[C@H]4[C@@H](O)[C@H](n6cnc7c(=O)[nH]c(N)nc76)O[C@@H]4COP(O)(=S)O[C@H]4[C@@H](O)[C@H](n6cnc7c(=O)[nH]c(N)nc76)O[C@@H]4COP(O)(=S)O[C@H]4[C@@H](O)[C@H](n6ccc(N)nc6=O)O[C@@H]4COP(O)(=S)O[C@H]4[C@H]6O[C@@H](C)[C@]4(COP(O)(=S)O[C@H]4[C@H]7O[C@@H](C)[C@]4(COP(=O)(O)O)O[C@H]7n4ccc(=O)[nH]c4=O)O[C@H]6n4cc(C)c(N)nc4=O)O[C@H]5n4ccc(=O)[nH]c4=O)[C@H](C)O[C@@H]2[C@@H]3O)c(=O)nc1N (stereo partly drawn)
ED50 (Mus musculus [1]): 2.4 mg/kg | Activity (Mus musculus [2]): Non-toxic | Activity (Mus musculus [3]): Toxic | Activity (Mus musculus [4]): Active | Activity (Mus musculus [5]): Toxic | Activity (Mus musculus [6]): Toxic | Activity (Mus musculus [8]): Toxic | Activity (Mus musculus [9]): Toxic | Activity (Mus musculus [10]): Toxic | Activity (Mus musculus [11]): Non-toxic | Activity (Mus musculus [12]): Active | Activity (Mus musculus [12]; route intraperitoneal): >90% | Activity (Mus musculus [13]): Non-toxic | Activity (Mus musculus [14]): Toxic | Activity (Mus musculus [16]): Non-toxic | Activity (Mus musculus [17]): Non-toxic | Activity (Mus musculus [18]): Non-toxic | ED50 (Mus musculus [19]): 9 mg/kg | Activity (Mus musculus [20]): Toxic | Activity (Mus musculus [21]): Non-toxic | Activity (Mus musculus [22]): Active | Activity (Mus musculus [23]): Non-toxic | Activity (Mus musculus [25]): Active | Activity (Mus musculus [26]): Non-toxic
